Reference: ChEMBL document CHEMBL4354873, “Rationally Designed Small-Molecule Inhibitors Targeting an Unconventional Pocket on the TLR8 Protein-Protein Interface” (J Med Chem, 2020)
pIC50: −log10 of the molar value. The source made the active and inactive calls. No cut-off for these calls is given here.

Columns and labels:
Toll-like receptor 8 = molecular target: T1, Toll-like receptor 8 (Homo sapiens, UniProt Q9NR97); assay: Inhibition of human TLR8 expressed in HEK-Blue cells assessed as inhibition of R848-induced NF-kappaB activation measured after 24 hrs by quanti-blue based SEAP reporter gene assay; type: cell-based
T1 sequence (Q9NR97 whole entry): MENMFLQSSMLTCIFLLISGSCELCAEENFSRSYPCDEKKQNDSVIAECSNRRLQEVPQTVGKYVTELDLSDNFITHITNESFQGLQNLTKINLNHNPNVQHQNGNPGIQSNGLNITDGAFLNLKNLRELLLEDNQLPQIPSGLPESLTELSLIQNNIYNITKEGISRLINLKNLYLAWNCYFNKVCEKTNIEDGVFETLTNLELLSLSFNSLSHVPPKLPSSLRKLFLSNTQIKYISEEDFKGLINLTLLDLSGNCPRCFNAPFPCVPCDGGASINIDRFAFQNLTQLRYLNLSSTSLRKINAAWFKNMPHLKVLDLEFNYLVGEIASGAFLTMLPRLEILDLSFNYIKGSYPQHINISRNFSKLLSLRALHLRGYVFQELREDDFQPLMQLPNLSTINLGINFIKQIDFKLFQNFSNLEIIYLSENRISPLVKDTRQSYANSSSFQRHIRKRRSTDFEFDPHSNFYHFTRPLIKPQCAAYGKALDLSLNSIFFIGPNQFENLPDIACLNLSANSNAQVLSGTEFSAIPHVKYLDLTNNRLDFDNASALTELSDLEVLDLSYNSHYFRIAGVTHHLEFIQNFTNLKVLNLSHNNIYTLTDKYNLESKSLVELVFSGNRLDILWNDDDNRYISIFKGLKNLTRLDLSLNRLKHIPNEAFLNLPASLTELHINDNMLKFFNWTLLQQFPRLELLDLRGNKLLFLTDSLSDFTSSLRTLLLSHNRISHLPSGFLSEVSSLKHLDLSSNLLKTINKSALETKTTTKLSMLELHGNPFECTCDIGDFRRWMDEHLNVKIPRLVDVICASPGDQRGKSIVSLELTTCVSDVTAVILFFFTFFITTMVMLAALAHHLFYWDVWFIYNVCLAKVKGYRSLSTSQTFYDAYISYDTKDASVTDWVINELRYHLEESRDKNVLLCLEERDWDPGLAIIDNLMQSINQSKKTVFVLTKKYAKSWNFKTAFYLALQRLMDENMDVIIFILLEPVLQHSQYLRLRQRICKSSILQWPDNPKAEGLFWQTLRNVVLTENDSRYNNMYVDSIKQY

[1] = Cytotoxicity against HEK-Blue cells expressing human TLR8 assessed as reduction in cell viability measured after 24 hrs by CCK8 assay; type: cell-based
How it was run: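 CCK-8 viability: compounds incubated 24 h at 37 °C with HEK-Blue TLR8 cells (4 × 10⁴ cells/well) or PBMCs (3 × 10⁶ cells/mL). CCK-8 was added at 1:10 for up to 2 h, then absorbance read at 450 nm. Values normalized to untreated cells as 100% survival.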

[2] = molecular target: T2, Toll-like receptor 8 (Homo sapiens) (UniProt Q9NR97); assay: Inhibition of TLR8 in human PBMC assessed as reduction in R848-induced TNFalpha production measured after 24 hrs by ELISA
T2 sequence (whole entry): T1 sequence (Q9NR97 whole entry)
How it was run: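 PBMCs from healthy donors isolated by density gradient centrifugation and cultured at once at 3 × 10⁶ cells/mL in RPMI 1640. Cells received R848 and varying compound concentrations for 24 h. Supernatants spun 10 min at 4 °C, frozen at −80 °C, and TNF-α measured by ELISA.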

[3] = molecular target: T2, Toll-like receptor 8 (Homo sapiens); assay: Inhibition of human TLR8 expressed in HEK-Blue cells assessed as inhibition of R848-induced TNFalpha mRNA level at 1 uM measured after 8 hrs by Trizol reagent based qRT-PCR analysis; type: cell-based
How it was run: (§1)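 RT-qPCR: HEK-Blue TLR8 cells seeded at 1 × 10⁶/well and grown 24 h, then switched to serum-free medium. Treated with R848 4 µg/mL ± compound 1 µM for 8 h. Total RNA extracted with TRIzol, reverse transcribed, TNF-α and IL-8 mRNA quantified. Three independent biological replicates, mean ± s.d.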

[4] = molecular target: T2, Toll-like receptor 8 (Homo sapiens); assay: Inhibition of human TLR8 expressed in HEK-Blue cells assessed as inhibition of R848-induced IL-8 mRNA level at 1 uM measured after 8 hrs by Trizol reagent based qRT-PCR analysis; type: cell-based; how it was run: as §1

| SMILES | pIC50 (Toll-like receptor 8) | Activity [1] | also measured |
| --- | --- | --- | --- |
| NC(=O)CSc1nnc(CCCO)n1-c1ccc(Cl)cc1Cl | < 4.70 | – | – |
| CSc1nnc(CCCO)n1-c1ccc(Cl)cc1Cl | – | Non-Toxic | – |
| Cc1nc(-c2nnc(SCc3ccccc3)n2-c2cccc(F)c2)cs1 | – | Non-Toxic | – |
| NC(=O)Sc1nnc(CCCO)n1-c1ccc(Cl)cc1Cl | < 4.70 | – | – |
| CSc1nnc(CCCO)n1C1CCCCC1 | < 4.70 | – | – |
| Fc1cccc(-n2c(SCc3c(Cl)cccc3Cl)nnc2C2CC2)c1 | – | Non-Toxic | – |
| OCCCc1nnc(S)n1-c1ccc(Cl)cc1Cl | < 4.70 | – | inhibition [2]: inactive; inhibition [3]: inactive; inhibition [4]: inactive |
| CSc1nnc(CCCO)n1-c1cccnc1 | < 4.70 | – | – |
| CSc1nnc(O)n1-c1ccc(Cl)cc1Cl | 5.05 | – | – |
